Laboratory results reported in ChEMBL document CHEMBL4819017 (Eur J Med Chem, 2021).
Values joined by “and” are separate entries in the source; they are usually repeats but may differ in a detail not shown here. Equal entries are not always repeated.

Experiments:
[1] = target: Voltage-gated inwardly rectifying potassium channel KCNH2 (Homo sapiens, UniProt Q12809); assay: Inhibition of human ERG by fluorescence polarization assay
How it was run: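 Predictor h-ERG membrane preparations (sonicated) incubated with test compound dilutions and fluorescent tracer (working 4X tracer at 4 nM) at room temperature for ≥1 h. Read-out by fluorescence polarization, ex 530/25, em 590/35.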

[2] = Metabolic stability in mouse liver microsomes assessed as parent compound remaining in presence of NADPH regenerating system at 0.5 uM measured after 15 mins by LC-MS/MS analysis; type: ADME, Microsome; settings: read-out: Stabilty
How it was run: (§1)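 Human, mouse or rat liver microsomes at 0.5 mg/ml protein with compound at 0.5 µM and NADPH-regenerating system, 37 °C with shaking. Control wells contain 0.1 M potassium phosphate instead of the regenerating system. Reaction stopped with acetonitrile/0.1% formic acid, centrifuged, supernatant analyzed by LC-MS/MS. Result is percent parent compound remaining.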

[3] = Tmax in BALB/c mouse at 10 mg/kg, po measured for 8 hrs; type: ADME, organism-based; settings: in vivo
How it was run: (§2)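 Dosing in BALB-C mice intravenously or orally, with plasma sampled over 8 h. Parameters (AUC, T1/2, Cl, Vd, Cmax, Tmax) come from a noncompartmental model. Units: AUC h.ng/ml, Vd L/Kg, Cmax ng/ml, Tmax h.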

[4] = target: Serine/threonine-protein kinase mTOR (Homo sapiens, UniProt P42345); assay: Inhibition of recombinant human GST tagged mTOR (1360 to 2549 residues) expressed in baculovirus expression system measured by LanthaScreen assay
How it was run: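 mTOR inhibition measured by LanthaScreen assay; IC50 values average two independent experiments.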

[5] = Metabolic stability in human liver microsomes assessed as parent compound remaining in presence of NADPH regenerating system at 0.5 uM measured after 15 mins by LC-MS/MS analysis; type: ADME, Microsome; settings: read-out: Stabilty; how it was run: as §1
[6] = Oral bioavailability in BALB/c mouse at 10 mg/kg measured for 8 hrs; type: ADME, organism-based; settings: in vivo
How it was run: (§3)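 BALB/c mice dosed I.V. or P.O. at the stated dose; plasma levels followed for 8 h. Parameters from noncompartmental analysis: AUC (h.ng/ml), T1/2 (h), Cl (L/h/Kg), Vd (L/Kg), Cmax (ng/ml), Tmax (h).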

Cytochrome P450 2C9 = Cytochrome P450 2C9 (Homo sapiens, UniProt P11712); assay: Inhibition of CYP2C9 (unknown origin) using Luciferin-H as substrate at 10 uM preincubated with enzyme and substrate for 5 mins followed by addition of NADPH regeneration system and measured after 60 mins by luminescence method; type: ADME
Sequence of Cytochrome P450 2C9 (P11712 whole entry): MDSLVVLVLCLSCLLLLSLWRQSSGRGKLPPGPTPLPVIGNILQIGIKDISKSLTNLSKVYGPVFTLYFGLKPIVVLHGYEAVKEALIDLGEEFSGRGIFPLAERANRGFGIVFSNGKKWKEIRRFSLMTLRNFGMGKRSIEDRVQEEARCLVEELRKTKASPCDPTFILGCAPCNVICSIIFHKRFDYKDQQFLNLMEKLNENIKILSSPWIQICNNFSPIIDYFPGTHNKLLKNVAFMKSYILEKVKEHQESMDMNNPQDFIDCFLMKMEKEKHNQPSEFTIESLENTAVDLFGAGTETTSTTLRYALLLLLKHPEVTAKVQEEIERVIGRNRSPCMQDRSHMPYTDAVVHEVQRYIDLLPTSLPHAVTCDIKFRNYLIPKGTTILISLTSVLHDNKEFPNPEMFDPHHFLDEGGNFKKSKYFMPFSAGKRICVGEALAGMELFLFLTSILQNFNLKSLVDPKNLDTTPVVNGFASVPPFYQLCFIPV
How it was run: (§4)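 P450-Glo luminescence assays with these substrates: Luciferin-ME (CYP1A2), Luciferin-PPXE (CYP3A4), Luciferin-H (CYP2C9), LuciferinH-EG (CYP2C19), Luciferin-ME-EG (CYP2D6). Compounds run in 1/3 serial dilutions from 10 µM in 0.5% DMSO with enzyme and substrate. After 5 min preincubation, NADPH regeneration reagent added; 60 min at 37 °C, then detection reagent for 30 min. Background subtracted.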

[7] = AUC(infinity) in BALB/c mouse at 10 mg/kg, po measured for 8 hrs; type: ADME, organism-based; set-up: route oral, time 8 hrs, dose 10 mg/kg; settings: in vivo; how it was run: as §3
[8] = target: Phosphatidylinositol 4,5-bisphosphate 3-kinase catalytic subunit alpha isoform (Homo sapiens, UniProt P42336); assay: Inhibition of human full length p110alpha (1 to 1068 residues) expressed in baculovirus-infected Sf21 cells by ADP-Hunter Plus assay
Sequence of Phosphatidylinositol 4,5-bisphosphate 3-kinase catalytic subunit alpha isoform (P42336 whole entry, the tested form may be a part, canonical isoform): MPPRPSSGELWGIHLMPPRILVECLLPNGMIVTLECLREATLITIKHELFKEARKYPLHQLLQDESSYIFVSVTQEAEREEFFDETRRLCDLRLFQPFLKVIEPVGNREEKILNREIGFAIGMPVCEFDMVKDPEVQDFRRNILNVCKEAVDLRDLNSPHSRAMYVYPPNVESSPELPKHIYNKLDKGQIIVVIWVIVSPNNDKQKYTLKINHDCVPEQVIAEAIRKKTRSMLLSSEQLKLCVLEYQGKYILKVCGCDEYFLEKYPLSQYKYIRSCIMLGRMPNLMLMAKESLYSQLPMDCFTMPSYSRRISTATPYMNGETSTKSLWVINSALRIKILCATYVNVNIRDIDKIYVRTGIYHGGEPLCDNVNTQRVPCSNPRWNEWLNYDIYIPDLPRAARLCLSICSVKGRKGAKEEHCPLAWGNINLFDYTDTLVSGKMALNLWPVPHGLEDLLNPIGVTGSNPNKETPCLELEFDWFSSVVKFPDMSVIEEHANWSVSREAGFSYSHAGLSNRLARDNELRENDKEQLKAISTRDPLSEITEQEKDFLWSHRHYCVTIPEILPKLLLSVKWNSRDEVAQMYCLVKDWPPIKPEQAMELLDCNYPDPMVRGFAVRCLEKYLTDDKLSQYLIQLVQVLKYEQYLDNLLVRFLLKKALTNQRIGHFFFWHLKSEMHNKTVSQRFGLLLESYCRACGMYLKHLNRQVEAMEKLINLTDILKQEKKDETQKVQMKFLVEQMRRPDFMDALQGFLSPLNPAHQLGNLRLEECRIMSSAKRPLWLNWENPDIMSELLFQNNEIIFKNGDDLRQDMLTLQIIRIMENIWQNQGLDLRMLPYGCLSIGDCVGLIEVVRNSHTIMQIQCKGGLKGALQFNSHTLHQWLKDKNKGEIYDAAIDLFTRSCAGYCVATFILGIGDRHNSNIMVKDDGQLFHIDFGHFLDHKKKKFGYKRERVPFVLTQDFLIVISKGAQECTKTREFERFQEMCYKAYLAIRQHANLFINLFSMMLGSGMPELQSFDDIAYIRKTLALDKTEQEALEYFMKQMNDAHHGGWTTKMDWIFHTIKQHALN

[9] = Metabolic stability in rat liver microsomes assessed as parent compound remaining in presence of NADPH regenerating system at 0.5 uM measured after 15 mins by LC-MS/MS analysis; type: ADME, Microsome; settings: read-out: Stabilty; how it was run: as §1
[10] = Clearance in BALB/c mouse at 5 mg/kg, iv measured for 8 hrs; type: ADME, organism-based; settings: in vivo; how it was run: as §3
[11] = Inhibition of PI3K/mTOR in human U2OS cells assessed as inhibition of AKT1 phosphorylation at Ser473 residue by C-ELISA; type: cell-based
How it was run: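 U2OS osteosarcoma cells grown in 0.1% FBS and serum-stimulated. Endogenous phospho-AKT1 Ser473 quantified by cell-based ELISA with chemiluminescent substrate. Signal plotted against inhibitor concentration and fitted to a sigmoid dose-response curve.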

[12] = AUC (infinity) in BALB/c mouse at 5 mg/kg, iv measured for 8 hrs; type: ADME, organism-based; set-up: route intravenous, dose 5 mg/kg, time 8 hrs; settings: in vivo; how it was run: as §3
[13] = Half life in BALB/c mouse at 10 mg/kg, po measured for 8 hrs; type: ADME, organism-based; settings: in vivo; how it was run: as §3
Homo sapiens = organism: Homo sapiens; assay: Selectivity ratio of IC50 for recombinant human GST tagged mTOR (1360 to 2549 residues) expressed in baculovirus expression system to IC50 for human full length p110alpha (1 to 1068 residues) expressed in baculovirus-infected Sf21 cells
How it was run: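 mTOR activity measured by LanthaScreen assay. PI3K-α activity measured by ADP Hunter Plus (ADP accumulation, fluorescence ex 544/em 580 nm), normalized to no-compound control and fitted to a sigmoid dose-response curve. IC50s are the average of two independent experiments. Ratio is mTOR IC50 over PI3K-α IC50.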

[14] = Half life in BALB/c mouse at 5 mg/kg, iv measured for 8 hrs; type: ADME, organism-based; settings: in vivo; how it was run: as §3
Cytochrome P450 2C19 = Cytochrome P450 2C19 (Homo sapiens, UniProt P33261); assay: Inhibition of CYP2C19 (unknown origin) using LuciferinH-EG as substrate at 10 uM preincubated with enzyme and substrate for 5 mins followed by addition of NADPH regeneration system and measured after 60 mins by luminescence method; type: ADME; how it was run: as §4
Sequence of Cytochrome P450 2C19 (P33261 whole entry): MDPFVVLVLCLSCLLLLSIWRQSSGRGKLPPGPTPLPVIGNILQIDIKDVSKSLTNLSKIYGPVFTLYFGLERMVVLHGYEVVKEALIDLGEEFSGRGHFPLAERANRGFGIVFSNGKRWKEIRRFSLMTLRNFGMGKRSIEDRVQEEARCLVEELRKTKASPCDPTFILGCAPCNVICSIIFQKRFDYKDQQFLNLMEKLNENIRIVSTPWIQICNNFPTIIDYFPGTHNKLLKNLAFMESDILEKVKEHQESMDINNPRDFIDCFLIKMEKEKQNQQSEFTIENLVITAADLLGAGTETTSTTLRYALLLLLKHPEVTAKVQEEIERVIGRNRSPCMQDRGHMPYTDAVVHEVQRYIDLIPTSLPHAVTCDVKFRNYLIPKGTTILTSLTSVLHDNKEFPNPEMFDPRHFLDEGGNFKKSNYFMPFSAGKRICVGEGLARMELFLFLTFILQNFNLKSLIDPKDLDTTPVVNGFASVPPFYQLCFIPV

[15] = Volume of distribution in BALB/c mouse at 5 mg/kg, iv measured for 8 hrs; type: ADME, organism-based; settings: in vivo; how it was run: as §2
[16] = Cmax in BALB/c mouse at 10 mg/kg, po measured for 8 hrs; type: ADME, organism-based; set-up: route oral, dose 10 mg/kg, time 8 hrs; settings: in vivo; how it was run: as §3
Cytochrome P450 2D6 = Cytochrome P450 2D6 (Homo sapiens, UniProt P10635); assay: Inhibition of CYP2D6 (unknown origin) using Luciferin-ME-EG as substrate at 10 uM preincubated with enzyme and substrate for 5 mins followed by addition of NADPH regeneration system and measured after 60 mins by luminescence method; type: ADME; how it was run: as §4
Sequence of Cytochrome P450 2D6 (P10635 whole entry): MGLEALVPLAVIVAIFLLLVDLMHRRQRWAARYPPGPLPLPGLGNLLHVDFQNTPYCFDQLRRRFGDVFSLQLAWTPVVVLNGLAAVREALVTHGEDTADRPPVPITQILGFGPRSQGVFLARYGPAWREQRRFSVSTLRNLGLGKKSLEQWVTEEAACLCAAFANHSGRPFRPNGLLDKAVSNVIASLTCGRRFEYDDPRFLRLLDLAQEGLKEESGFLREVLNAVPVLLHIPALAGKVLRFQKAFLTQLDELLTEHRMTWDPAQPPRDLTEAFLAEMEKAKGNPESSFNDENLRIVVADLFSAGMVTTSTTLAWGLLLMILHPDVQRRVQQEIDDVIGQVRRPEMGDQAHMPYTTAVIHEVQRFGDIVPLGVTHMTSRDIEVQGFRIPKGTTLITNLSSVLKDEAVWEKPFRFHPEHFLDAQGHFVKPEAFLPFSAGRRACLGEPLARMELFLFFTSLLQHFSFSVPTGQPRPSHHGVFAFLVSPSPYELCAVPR

Cytochrome P450 1A2 = target: T1, Cytochrome P450 1A2 (Homo sapiens, UniProt P05177); assay: Inhibition of CYP1A2 (unknown origin) using Luciferin-ME as substrate at 10 uM preincubated with enzyme and substrate for 5 mins followed by addition of NADPH regeneration system and measured after 60 mins by luminescence method; type: ADME; how it was run: as §4
T1 sequence (P05177 whole entry): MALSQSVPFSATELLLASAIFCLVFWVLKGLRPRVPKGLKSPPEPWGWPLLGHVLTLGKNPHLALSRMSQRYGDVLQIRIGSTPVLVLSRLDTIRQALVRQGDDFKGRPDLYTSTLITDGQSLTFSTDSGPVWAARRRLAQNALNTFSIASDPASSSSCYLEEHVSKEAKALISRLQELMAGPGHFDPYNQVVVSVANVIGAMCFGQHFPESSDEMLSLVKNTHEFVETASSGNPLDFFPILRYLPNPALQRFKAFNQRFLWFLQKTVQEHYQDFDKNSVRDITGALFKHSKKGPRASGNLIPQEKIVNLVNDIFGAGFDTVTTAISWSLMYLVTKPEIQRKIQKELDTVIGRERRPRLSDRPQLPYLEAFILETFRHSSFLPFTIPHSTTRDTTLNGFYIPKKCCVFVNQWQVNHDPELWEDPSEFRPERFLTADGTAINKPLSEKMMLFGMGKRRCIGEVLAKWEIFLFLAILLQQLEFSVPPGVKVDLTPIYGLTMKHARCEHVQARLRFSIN

Cytochrome P450 3A4 = Cytochrome P450 3A4 (Homo sapiens, UniProt P08684); assay: Inhibition of CYP3A4 (unknown origin) using Luciferin-PPXE as substrate at 10 uM preincubated with enzyme and substrate for 5 mins followed by addition of NADPH regeneration system and measured after 60 mins by luminescence method; type: ADME; how it was run: as §4
Sequence of Cytochrome P450 3A4 (P08684 whole entry): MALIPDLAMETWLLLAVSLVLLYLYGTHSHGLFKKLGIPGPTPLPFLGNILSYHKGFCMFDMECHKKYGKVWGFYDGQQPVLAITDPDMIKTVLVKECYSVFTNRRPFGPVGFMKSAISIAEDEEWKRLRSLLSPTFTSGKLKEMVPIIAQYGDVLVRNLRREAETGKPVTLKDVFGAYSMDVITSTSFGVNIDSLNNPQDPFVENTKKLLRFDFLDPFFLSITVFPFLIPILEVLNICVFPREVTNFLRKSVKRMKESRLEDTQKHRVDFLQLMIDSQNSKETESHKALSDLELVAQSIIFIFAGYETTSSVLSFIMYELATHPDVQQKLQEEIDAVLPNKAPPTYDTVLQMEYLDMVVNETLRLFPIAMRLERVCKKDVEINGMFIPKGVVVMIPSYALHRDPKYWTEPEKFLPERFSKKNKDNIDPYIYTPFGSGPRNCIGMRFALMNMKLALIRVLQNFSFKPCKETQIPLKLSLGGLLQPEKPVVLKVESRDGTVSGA

[17] = Plasma concentration in BALB/c mouse at 10 mg/kg, po measured for 8 hrs; type: ADME, organism-based; how it was run: as §2

Sequence of Voltage-gated inwardly rectifying potassium channel KCNH2 (Q12809 whole entry): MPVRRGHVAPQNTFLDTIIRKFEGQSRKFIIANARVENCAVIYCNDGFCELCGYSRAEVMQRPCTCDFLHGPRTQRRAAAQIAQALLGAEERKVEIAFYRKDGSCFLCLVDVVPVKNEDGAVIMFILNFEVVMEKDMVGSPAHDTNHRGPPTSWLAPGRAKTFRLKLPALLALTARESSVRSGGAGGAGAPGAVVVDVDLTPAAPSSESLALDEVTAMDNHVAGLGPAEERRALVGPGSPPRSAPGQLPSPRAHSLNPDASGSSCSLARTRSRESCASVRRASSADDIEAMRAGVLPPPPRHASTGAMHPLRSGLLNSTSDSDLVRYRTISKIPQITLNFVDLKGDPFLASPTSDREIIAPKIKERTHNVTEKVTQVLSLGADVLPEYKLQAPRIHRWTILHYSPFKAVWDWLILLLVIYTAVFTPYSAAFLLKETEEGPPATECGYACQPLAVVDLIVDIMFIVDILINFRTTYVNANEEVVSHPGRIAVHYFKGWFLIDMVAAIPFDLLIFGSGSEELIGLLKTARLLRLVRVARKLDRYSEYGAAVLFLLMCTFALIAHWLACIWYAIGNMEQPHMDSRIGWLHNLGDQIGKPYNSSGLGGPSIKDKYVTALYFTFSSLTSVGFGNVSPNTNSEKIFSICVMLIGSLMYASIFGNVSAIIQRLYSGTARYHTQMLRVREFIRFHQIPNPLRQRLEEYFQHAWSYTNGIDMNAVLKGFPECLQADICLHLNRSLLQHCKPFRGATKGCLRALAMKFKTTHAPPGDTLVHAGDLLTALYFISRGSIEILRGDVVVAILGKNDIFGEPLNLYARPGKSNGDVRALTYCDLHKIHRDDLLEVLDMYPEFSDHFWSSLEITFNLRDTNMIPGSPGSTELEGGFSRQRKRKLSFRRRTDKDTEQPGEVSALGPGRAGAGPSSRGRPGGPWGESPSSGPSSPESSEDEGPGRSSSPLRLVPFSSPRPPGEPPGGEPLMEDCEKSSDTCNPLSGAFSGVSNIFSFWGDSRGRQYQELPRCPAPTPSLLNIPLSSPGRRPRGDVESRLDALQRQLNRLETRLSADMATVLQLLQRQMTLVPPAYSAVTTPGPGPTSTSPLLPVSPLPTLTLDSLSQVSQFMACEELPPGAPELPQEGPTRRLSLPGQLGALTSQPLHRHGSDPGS

COc1ncc2cc1NS(=O)(=O)c1cc(c(F)cc1F)C(=O)NCc1cncc(c1)-c1ccnc3ccc-2cc13
IC50 [1]: > 30000 nM
remaining at 0.25 h, 0.5 µM [2]: 88%
Tmax [3]: 0.25 h
IC50 [4]: 22.3 nM
remaining at 0.25 h, 0.5 µM [5]: 89%
bioavailability [6]: 40.6%
IC50 (Cytochrome P450 2C9): 8300 nM
AUC(0-inf) [7]: 7680 ng·h/mL
IC50 [8]: 0.8 nM
remaining at 0.25 h, 0.5 µM [9]: 97%
clearance [10]: 8.83 mL/min/kg
EC50 [11]: 10.7 nM
AUC(0-inf) [12]: 9470 ng·h/mL
half-life [13]: 2.78 h
Ratio IC50 (Homo sapiens): 27.8
half-life [14]: 0.57 h
IC50 (Cytochrome P450 2C19): > 30000 nM
Vd [15]: 0.28 L/kg
Cmax [16]: 3390 ng/mL
IC50 (Cytochrome P450 2D6): > 30000 nM
IC50 (Cytochrome P450 1A2): > 30000 nM
IC50 (Cytochrome P450 3A4): > 30000 nM
concentration at 8 h [17]: 264 ng/mL

COc1ncc2cc1NS(=O)(=O)c1cccc(c1)C(=O)NCc1cc(ccn1)-c1ccnc3ccc-2cc13
IC50 [1]: > 30000 nM
IC50 [4]: 122 nM and 72.2 nM
IC50 [8]: 6.1 nM

COc1ncc2cc1NS(=O)(=O)c1cccc(c1)C(=O)NCc1cncc(c1)-c1ncnc3ccc-2cc13
IC50 [1]: > 30000 nM
remaining at 0.25 h, 0.5 µM [2]: 76%
Tmax [3]: 0.16 h
IC50 [4]: 4.9 nM
remaining at 0.25 h, 0.5 µM [5]: 80%
bioavailability [6]: 47.6%
IC50 (Cytochrome P450 2C9): > 30000 nM
AUC(0-inf) [7]: 8760 ng·h/mL
IC50 [8]: 1.3 nM
remaining at 0.25 h, 0.5 µM [9]: 86%
clearance [10]: 9 mL/min/kg
EC50 [11]: 20.6 nM
AUC(0-inf) [12]: 9200 ng·h/mL
half-life [13]: 5.68 h
Ratio IC50 (Homo sapiens): 3.8
half-life [14]: 2.91 h
IC50 (Cytochrome P450 2C19): > 30000 nM
Vd [15]: 0.59 L/kg
Cmax [16]: 1270 ng/mL
IC50 (Cytochrome P450 2D6): > 30000 nM
IC50 (Cytochrome P450 1A2): > 30000 nM
IC50 (Cytochrome P450 3A4): > 30000 nM
concentration at 8 h [17]: 424 ng/mL

COc1ncc2cc1NS(=O)(=O)c1cccc(c1)C(=O)NCCn1cc(cn1)-c1ncnc3ccc-2cc13
IC50 [4]: 16.5 nM

COc1ncc2cc1NS(=O)(=O)c1cccc(c1)C(=O)NCc1cccc(c1)-c1ncnc3sc-2cc13
IC50 [4]: 4.7 nM

COc1ncc2cc1NS(=O)(=O)c1cccc(c1)C(=O)NCC1CCN(CC1)c1ccnc3ccc-2cc13
IC50 [4]: 4.1 nM

COc1ncc2cc1NS(=O)(=O)c1cccc(c1)C(=O)NCc1cncc(c1)-c1ncnc3sc-2cc13
IC50 [4]: 39.9 nM

COc1ncc2cc1NS(=O)(=O)c1cccc(c1)C(=O)NCc1ccc(F)c(c1)-c1ccnc3ccc-2cc13
IC50 [4]: 655 nM

COc1ncc2cc1NS(=O)(=O)c1cccc(c1)C(=O)NCc1cncc(c1)-c1cnc3ccc-2nn13
IC50 [1]: > 30000 nM
IC50 [4]: 16.7 nM
IC50 [8]: 3 nM
EC50 [11]: 99.4 nM
Ratio IC50 (Homo sapiens): 5.5

COc1ncc2cc1NS(=O)(=O)c1cccc(c1)C(=O)NCc1cccc(c1F)-c1ccnc3ccc-2cc13
IC50 [4]: 223 nM

COc1ncc2cc1NS(=O)(=O)c1cccc(c1)C(=O)NCc1cncc(c1)-c1ccnc3ccc-2nc13
IC50 [1]: > 30000 nM
IC50 [4]: 49 nM

COc1ncc2cc1NS(=O)(=O)c1cccc(c1)C(=O)NCc1cccc(c1)-c1ncnc3ccc-2cc13
IC50 [1]: > 30000 nM
remaining at 0.25 h, 0.5 µM [2]: 74%
remaining at 0.25 h, 0.5 µM [5]: 97%
IC50 (Cytochrome P450 2C9): > 30000 nM
IC50 [8]: 2.5 nM
remaining at 0.25 h, 0.5 µM [9]: 91%
EC50 [11]: 47.9 nM
IC50 (Cytochrome P450 2C19): > 30000 nM
IC50 (Cytochrome P450 2D6): > 30000 nM
IC50 (Cytochrome P450 1A2): > 30000 nM
IC50 (Cytochrome P450 3A4): > 30000 nM

COc1ncc2cc1NS(=O)(=O)c1cccc(c1)C(=O)NCC1CCN(CC1)c1ncnc3ccc-2cc13
IC50 [4]: 23.4 nM
